Structures are written as SMILES.

This series in a line: Toxicity liver stage against HepG2, at 10uM. Format: cell-based. On the set-up: test concentration 10 uM, cell line HepG2-A16-CD81EGFP. Particulars: human, HepG2-A16-CD81EGFP cells; read-out: INHIBITION
The essentials:
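Uninfected HepG2-A16-CD81EGFP cells, 3 × 10^3 per well, 1536-well, plated on prespotted compound at 10 μM final, parasite-free screening media added to match infected plates; puromycin 10 μM positive, DMSO 0.5% negative; run in parallel with 48 h PbLuc assay at 37 °C, 5% CO2; viability by CellTiter-Glo luminescence, normalized to controls.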
On to `CCC(=O)N1CCCC(c2nc(N(C)C)ncc2-c2ccc(F)cc2)C1` (centres undefined), for which the cytotoxicity at 10 µM amounted to 28.1%.
For `CCOC1COC2(CCN(c3ncc(C)cn3)CC2)C1` (centres undefined), the cytotoxicity at 10 µM came to 7.21%.
Under `CC1COCCN1Cc1nc(-c2ccc(F)cc2)no1` (centres undefined) stands -9.4%; under `CCc1nc(C2CCCN2CC(=O)Nc2c(C)n[nH]c2C)no1` (centres undefined), -3.79%; under `N#Cc1cc(NC(=O)c2ccncc2)ccc1N1CCC(O)CC1`, 7.48%.
For the compound `Cc1cn2c(CN(C)C(=O)c3cnc(N)c(Cl)c3)c(C)nc2s1`, the cytotoxicity at 10 µM was -8.46%.
For the compound `CC1CCN(C(=O)[C@@H]2C[C@@H]3CCN(CC4CCOCC4)C[C@@H]3O2)CC1`, the cytotoxicity at 10 µM worked out at 7.13%.
`COCCn1cnc2ccc(NC(=O)c3c(C)noc3C)cc2c1=O`: the cytotoxicity at 10 µM is 4.13%.
In the case of `COc1ccc(S(=O)(=O)NCC(O)c2sccc2C)cc1C` (centres undefined), the cytotoxicity at 10 µM is 1.69%.
Under `CC[C@@H](Cn1ncc2ccccc2c1=O)NC(=O)c1ccco1` stands 8.44%.
On to `c1ccc2nc(N3CCCC(Cn4cncn4)C3)cnc2c1` (centres undefined), for which the cytotoxicity at 10 µM is 5.46%.
`Cc1nccn1C1CCCN(C(=O)Cc2cn3ccccc3n2)C1` (centres undefined): the cytotoxicity at 10 µM is -20.9%.
Turning to `COCCSCC(=O)NCc1ccc(N(C)C)cc1`, the cytotoxicity at 10 µM came out at 19%.
Turning to `Cc1cc(NC(=O)N2CCN(c3nc(C)c(C)s3)CC2)no1`, the cytotoxicity at 10 µM amounted to 3.04%.
For the compound `CN1C(=O)CC(c2ccccc2)C12CCN(C(=O)c1ccc[nH]1)CC2` (centres undefined), the cytotoxicity at 10 µM turned out to be 7.52%.
As to `O=C(NC1CC2(CCN(CCO)CC2)c2ccccc21)c1ccncc1` (centres undefined), the cytotoxicity at 10 µM is -9.54%.
For `COCCNC(=O)C1(CCCc2cccnc2)CCCN1C` (centres undefined), the cytotoxicity at 10 µM came out at 20.1%.
As to `CC(CNC(=O)c1cc(Cl)ccc1I)N1CCCC1` (centres undefined), the cytotoxicity at 10 µM was -5.28%.
For `COCC(=O)N1CCOC(c2cccc(-c3cncnc3)n2)C1` (centres undefined), the cytotoxicity at 10 µM was 0.109%.
For `CC(c1ccccc1Cl)N(C)Cc1nc2c(cnn2C)c(=O)[nH]1` (centres undefined) the value was -5.19%; for `COC(=O)NCC(=O)NCc1nn(-c2ccccc2)c2c1CCC2`, -7.72%.
As to `O=C(CNC(=O)N1CCc2c([nH]c3ccc(Cl)cc23)C1)NCCCO`, the cytotoxicity at 10 µM stood at 5.36%.
As for `COCCNc1c(-c2ccc(Cl)cc2)c(=O)c1=O`, the cytotoxicity at 10 µM was -1.99%.
Take `O=C(NCc1ccc2c(c1)OCO2)[C@@H]1C=CCN1c1ncccn1`: the cytotoxicity at 10 µM is 0.146%.
For `COC(=O)c1cccc(C(=O)N2CCN(c3ccc(OC)cc3)CC2)n1`, the cytotoxicity at 10 µM was -7.12%.
As for `CS(=O)(=O)N1CCc2ccc(=O)n(CCN3CCCC3)c2CC1`, the cytotoxicity at 10 µM amounted to 0.108%.
For the compound `Cc1[nH]c2c(C)ccc(C)c2c1CC(=O)NCc1csc(N(C)C)n1`, the cytotoxicity at 10 µM was -6.65%.
In the case of `CCn1cc(S(=O)(=O)N(CCc2ccccc2)Cc2ccn(C)n2)cn1`, the cytotoxicity at 10 µM is 2.6%.
With `O=C(CCN1C(=O)CCC1=O)NCC1(c2c(F)cccc2F)CCCC1`, the cytotoxicity at 10 µM was -9.47%.
As for `CN(C)c1ccc(NC(=O)NCc2cccnc2N(C)C)cn1`, the cytotoxicity at 10 µM is -20.9%.
Regarding `CCN(CC)c1ncnc2c1CCN(C(=O)Cc1ccccn1)CC2`, the cytotoxicity at 10 µM was determined as 3.13%.
With `Cc1ccccc1CNC(=O)CN1CCN(Cc2nccn2C)CC1`, the cytotoxicity at 10 µM is -5.75%.
Consider `O=C(CN1CCCC(CO)C1)NCCOc1cccc(Cl)c1` (centres undefined), for which the cytotoxicity at 10 µM is -12.2%.
In the case of `O=C(c1ccc(-c2cccs2)cc1F)N1CCN(CCO)CC1`, the cytotoxicity at 10 µM is -47.3%.
For `Cc1nn(C)c(C)c1OCC(=O)N1CCCc2c(F)ccc(F)c21`, the cytotoxicity at 10 µM was found to be 2.27%.
`CN1CCN(C(=O)NCCc2ccc(F)cc2)[C@H]2CS(=O)(=O)C[C@H]21`: the cytotoxicity at 10 µM is 10.8%.
As to `O=C1CN(Cc2ccc(-c3ccccc3C(=O)O)cc2)CCN1`, the cytotoxicity at 10 µM was -1.88%.
For `Cc1ccc(C(=O)NCC(O)c2cnn(C)c2)c(Br)c1` (centres undefined) the value was -6.53%.
`COc1ccnc(NC2CCN(CC(=O)N3CCCC3)CC2)n1`: the cytotoxicity at 10 µM is -7.88%.

(Values after ChEMBL document CHEMBL4513216, “Probing the Open Global Health Chemical Diversity Library for Multistage-Active Starting Points for Next-Generation Antimalarials” (ACS Infect Dis, 2020).)
